A selection: hits, their analogues and other compounds. The true share with any hit is near 9.6%.
TNAP inh noacc: blocks human TNAP activity with no phosphate acceptor present | hit rate 0.26% among 200,000 | P05186 | purified TNAP, CDP-star luminescence, 30 min | inhibition, % at 20 µM;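 active means tissue-nonspecific alkaline phosphatase inhibition above about 50% at 20 µM in the single-dose screen, limit read from the data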;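 further: 0% = DMSO negative control and 100% = EDTA positive control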
Target sequence (P05186 whole entry, looked up): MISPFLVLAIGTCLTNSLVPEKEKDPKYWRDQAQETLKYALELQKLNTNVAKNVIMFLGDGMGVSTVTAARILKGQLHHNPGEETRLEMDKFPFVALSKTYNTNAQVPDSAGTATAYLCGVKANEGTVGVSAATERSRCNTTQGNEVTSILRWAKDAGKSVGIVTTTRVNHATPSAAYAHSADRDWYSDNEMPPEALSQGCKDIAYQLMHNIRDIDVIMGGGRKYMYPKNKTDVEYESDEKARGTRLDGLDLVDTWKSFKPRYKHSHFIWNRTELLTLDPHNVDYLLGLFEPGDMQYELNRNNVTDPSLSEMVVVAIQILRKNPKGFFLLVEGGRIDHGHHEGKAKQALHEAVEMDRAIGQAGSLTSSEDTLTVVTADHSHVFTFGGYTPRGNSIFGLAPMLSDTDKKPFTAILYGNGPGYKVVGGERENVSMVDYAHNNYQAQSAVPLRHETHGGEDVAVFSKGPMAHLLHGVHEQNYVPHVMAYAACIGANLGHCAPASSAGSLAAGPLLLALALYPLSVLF
TNAP inh hi DEA: inhibitors of human TNAP at high phosphate acceptor concentration; P05186; purified TNAP, CDP-star luminescence, 1 M DEA; inhibition, % at 20 µM; hit rate 0.03% among 200,000; AID 1135;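 active means over 50% inhibition of tissue-nonspecific alkaline phosphatase at 20 µM in the single-dose screen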;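 further: plate controls were DMSO wells for no effect and EDTA-quenched wells as full inhibition for full effect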
Lmaj promast: Leishmania major promastigote growth inhibition | inhibition, % at 10 µM | hit rate 9% among 200,000 | Leishmania major promastigotes, resazurin fluorescence viability; in the data active means inhibition above about 50%;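 further: promastigotes grown with compound for 44 hours at 28 °C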
bCat KO growth: beta-catenin-lacking colon tumor cell growth suppression. HCT116 beta-catenin knockout viability, CellTiter-Glo, 60 h; active compounds read low. viability, % at 10 µM. hit rate 1.5% among 140,000. AID 818;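 active means viability at or under a set limit, the compound median less 4 SD, cut at about 6% in these data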;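 further: 0% = Hyamine 1622 control at 20 µM and 100% = untreated cell control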
TNAP act hi DEA: increases human TNAP activity under high phosphate acceptor concentration; 200,000 tested, under 10 active; activation factor at 20 µM; purified TNAP, CDP-star luminescence, 1 M DEA, 30 min; active compounds read high; 0 = EDTA background, 1 = DMSO-only activity; P05186;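 active means activation factor at least 2 at 20 µM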
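Measured by: Luminescent substrate turnover signal | Test system: Human TNAP | Input: TNAP 1/800 final | Dosing: 20 µM single point | Schedule: 30 min, room temperature | Controls: EDTA wells as negative control, DMSO wells as positive control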
HCT116 PTEN-null: suppresses growth of cells with PTEN deletion; HCT116 PTEN-null viability, CellTiter-Glo, 60 h; active compounds read low; viability, % at 10 µM; hit rate 1.2% among 140,000;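 active means viability at or below a set limit, 4 SD under the median of all tested compounds, cut at about 3.7% in these data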;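 further: PTEN knockout HCT116 line with beta catenin targeted HCT116 as companion control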
Starred values were filed as active, the others as inactive; . = no result shown.

SMILES	TNAP inh noacc	TNAP inh hi DEA	Lmaj promast	bCat KO growth	TNAP act hi DEA	HCT116 PTEN-null
CC(C)C(=O)NNc1ccccc1	-5	-3	0	90	1	102
OC1(c2cccc(C(F)(F)F)c2)CCN(c2ncnc3c2[nH]c2ccc(F)cc23)CC1	-4	-2	88*	6	1	2.6*
CCOCCCn1c(SCC(=O)NCc2ccc3c(c2)OCO3)nc2ccccc2c1=O	-7	-5	22	.	1	.
CNc1nc(SCc2ccc(C)cc2)nc2c1CCCC2	-3	-2	100*	85	1	72
O=C(Oc1ccc(Br)cc1C(=O)/C=C/c1ccccc1F)c1ccco1	.	.	100*	.	.	.
CCN1CCN(C(=S)c2ccc(O)cc2)CC1	-8	-3	13	.	1	.
COc1ccccc1NC(=O)N(Cc1ccco1)Cc1cc2cc(C)cc(C)c2[nH]c1=O	2	-7	63*	31	1.1	30
Cc1ccc(S(=O)(=O)Nc2cccc3c2CCCC3)cc1	-14	2	54*	98	1	84
CC/C(Cc1ccccc1)=N/NC(=O)c1cccc(Br)c1	-8	-6	-10	100	1.1	104
COc1ccc(C(=O)Nc2ccc(S(=O)(=O)N3CCCCC3)cc2)cc1OC	-14	-4	67*	94	1	85
COc1cc(CNCCN2CCOCC2)ccc1OCc1ccc(Cl)cc1Cl	8	4	100*	25	1	18
Cc1cccc(Nc2nc(N)c([N+](=O)[O-])c(N3CCC(C)CC3)n2)c1	-2	3	15	44	1	49
CN(C)/C=C/C(=O)c1cc(F)cc(C(F)(F)F)c1	-3	-1	-1	.	1	.
N#C/C(=C\c1ccncc1)c1nc2c(s1)CCCC2	-7	-6	58*	.	1.1	.
COc1cc(OC)cc(C(=O)NCC(=O)OCc2nc3ccccc3s2)c1	3	0	0	.	1	.
CCn1ccnc1CNCc1cn(-c2cc(C)ccc2C)nc1-c1ccccc1	-53	-3	65*	.	1	.
COc1cc(NC(=S)N2CCc3ccccc3C2)cc(OC)c1	-12	0	-7	.	1	.
Cc1ccc(N/C(C(Cl)=C(Cl)Cl)=C(/Cl)[N+](=O)[O-])c(C)c1	-8	1	3	89	1	84
C/C(=N\NC(=O)c1ccc(F)cc1)c1cccc(NC(=O)c2ccco2)c1	-9	-4	67*	86	1	98
COc1cc(CN2CCCC(CO)(Cc3cccc(Cl)c3)C2)cc2c1OCO2 (stereo unspecified)	-6	-4	73*	.	1	.
CC1(C)CN(c2ccsc2C(=O)O)C1=O	-7	-3	-7	.	1	.
OCCC1CN(Cc2ccc(-n3cccn3)cc2)CCN1Cc1ccccc1 (stereo unspecified)	-5	-6	14	.	1.1	.
Cn1c(=O)oc2cc(S(=O)(=O)Nc3ccc4c(c3)OCCO4)ccc21	-8	-1	63*	78	1	81
OCC1(CCOc2ccccc2)CCN(Cc2ccc3c(c2)OCCO3)CC1	-9	-6	92*	.	1.1	.
CCOC(CCn1c(SCC(=O)Nc2cc(C)on2)nc2ccccc2c1=O)OCC	-5	-8	3	.	1.1	.
SMILES	TNAP inh noacc	TNAP inh hi DEA	Lmaj promast	bCat KO growth	TNAP act hi DEA	HCT116 PTEN-null
COc1ccc(Oc2c(C)oc3c(CN4CCOCC4)c(O)ccc3c2=O)cc1	-2	-5	6	88	1.1	103
CC(C)CCN1CCN(Cc2cccs2)CC1CCO (stereo unspecified)	-6	-3	0	.	1	.
O=C(NCc1ccc(Cl)cc1)C(=O)NCC1OCCN1C(=O)c1cccs1 (stereo unspecified)	-9	-3	-4	88	1	85
Cc1cc(/C=C(\C#N)c2nc3ccccc3[nH]2)c(C)n1C	-8	-6	39	67	1.1	65
CC(=O)O/N=C/c1c(C)c(C=O)n2ccccc12	-6	-4	-5	.	1	.
COc1ccc(S(=O)(=O)Nc2ccc(S(=O)(=O)Nc3ccc(F)cc3)cc2)cc1C	-12	-6	8	79	1.1	80
CCn1ccnc1CN1CCc2c([nH]c3ccccc23)C1C(C)(C)C (stereo unspecified)	-8	-4	52*	.	1	.
Oc1ccc(/C=N/Nc2ccc3ccccc3c2)c(O)c1	-3	-2	85*	.	1	.
NC(Cc1c[nH]c2ccccc12)C(=O)NCc1ccco1 (stereo unspecified)	-9	-6	-8	.	1.1	.
CN1CCN(CC(=O)N(Cc2c(C#N)c3ccccc3n2C)c2ccccc2)CC1	-9	-2	100*	93	1	93
O=C1CCCC(=O)N1c1ccc(N2CCOCC2)c([N+](=O)[O-])c1	5	2	0	.	1	.
O=C(/C=C/c1ccccc1)N/C(=C/c1ccccc1)C(=O)NCCCO	-1	0	-1	93	1	85
Cc1ccc(OCC(=O)N/N=C/c2c[nH]c3ccccc23)c([N+](=O)[O-])c1	-5	2	-1	86	1	94
O=C(NC(=S)NCCN1CCOCC1)c1ccccc1Cl	-7	2	58*	89	1	95
COc1cc(C(=O)OCC(=O)Nc2sccc2C(N)=O)cc(OC)c1OC	-8	2	0	.	1	.
c1ccc(-c2nc(NCC3CCCO3)c3ccccc3n2)nc1 (stereo unspecified)	-8	-5	100*	6.0*	1	6
CC(=O)c1c(C)[nH]c(C(=O)CSc2ncnc3sc(-c4ccccc4)cc23)c1C	-35	-5	74*	16	1.1	19
O=C(Nc1ccc2c(c1)OCO2)N1CCN(c2ncccn2)CC1	-10	-4	-9	93	1	112
Cc1nn(C)c(Cl)c1CN1CCCC(CO)(Cc2cccc(Cl)c2)C1 (stereo unspecified)	-6	-4	86*	.	1	.
Cc1cccc(OCC(=O)N/N=C\c2cccn2C)c1C	3	0	2	.	1	.
C/C=C/c1ccc(OCCOc2cc(C=O)ccc2OC)c(OC)c1	-3	4	85*	57	1	57
COc1ccc(C(C(=O)NC(C)(C)C)N(Cc2ccco2)C(=O)CCC(=O)Nc2cc(C)on2)cc1 (stereo unspecified)	-4	2	87*	90	1	76
CCC(OC(=O)c1nsc(Cl)c1Cl)C(=O)NC(C)(C)CC (stereo unspecified)	-1	2	-8	.	1	.

Compound activity: PubChem, several laboratories
